Results as given in ChEMBL document CHEMBL3244183, “Synthesis and antibacterial activity of isomeric 6- and 7-acetyl-3-methyl-2- quinoxalinecarbozamide 1,4-dioxides” (1978).
Values after ≈ are worked out from the molar mass of the structure shown.

Experiments:
Type in all cases: functional
Salmonella enterica [1] = test: Antimicrobial activity against Salmonella choleraesuis measured after overnight incubation by susceptibility test
Outline: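 MIC by agar dilution: about 10^4 organisms applied with a replicating device onto brain-heart infusion agar containing twofold dilutions of the quinoxaline 1,4-dioxide; incubated overnight at 37 °C under anaerobic conditions (Gas Pak).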

Pasteurella multocida [2] = test: Antimicrobial activity against Pasteurella multocida infected in mouse compound administered orally at 0.5 hr, 4 hrs and 24 hrs post infection; conditions: po, read-out: PD50
Outline: (§1)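 Infections in male and female mice (11–13 g), given intraperitoneally at one to ten times the inoculum lethal to all nonmedicated mice within 4 days. Standardized cultures were suspended in brain-heart infusion broth. Doses were given at 0.5, 4.0 and 24 h post-infection. The 50% protective dose was derived by probit analysis.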

Pasteurella multocida [3] = test: Antimicrobial activity against Pasteurella multocida measured after overnight incubation by susceptibility test
Outline: (§2)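 MIC by agar dilution: about 10^4 organisms applied with a replicating device onto brain-heart infusion agar holding twofold dilutions of drug; plates incubated overnight at 37 °C under anaerobic conditions (Gas Pak environment); MIC read as lowest inhibiting concentration.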

Streptococcus pyogenes [4] = test: Antimicrobial activity against Streptococcus pyogenes infected in mouse compound administered subcutaneously at 0.5 hr, 4 hrs and 24 hrs post infection; conditions: sc, read-out: PD50; outline: as §1
Salmonella enterica [5] = test: Antimicrobial activity against Salmonella choleraesuis infected in mouse compound administered orally at 0.5 hr, 4 hrs and 24 hrs post infection; conditions: po, read-out: PD50
Outline: (§3)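 Male and female mice, 11–13 g. Acute systemic infection by intraperitoneal inoculation of 1–10 times the organism count killing 100% of untreated mice in 4 days; standardized cultures suspended in 5% hog gastric mucin. Treated 0.5 h after infection, again at 4.0 h and at 24 h. PD50 (50% protective dose) calculated by probit method.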

Escherichia coli [6] = test: Antimicrobial activity against Escherichia coli infected in mouse compound administered orally at 0.5 hr, 4 hrs and 24 hrs post infection; conditions: po, read-out: PD50; outline: as §3
Escherichia coli [7] = test: Antimicrobial activity against Escherichia coli measured after overnight incubation by susceptibility test; outline: as §2
Pasteurella multocida [8] = test: Antimicrobial activity against Pasteurella multocida infected in mouse compound administered subcutaneously at 0.5 hr, 4 hrs and 24 hrs post infection; conditions: sc, read-out: PD50; outline: as §1
Salmonella enterica [9] = test: Antimicrobial activity against Salmonella choleraesuis infected in mouse compound administered subcutaneously at 0.5 hr, 4 hrs and 24 hrs post infection; conditions: sc, read-out: PD50; outline: as §3
Streptococcus pyogenes [10] = test: Antimicrobial activity against Streptococcus pyogenes measured after overnight incubation by susceptibility test; outline: as §2
Streptococcus pyogenes [11] = test: Antimicrobial activity against Streptococcus pyogenes infected in mouse compound administered orally at 0.5 hr, 4 hrs and 24 hrs post infection; conditions: po, read-out: PD50; outline: as §1
Escherichia coli [12] = test: Antimicrobial activity against Escherichia coli infected in mouse compound administered subcutaneously at 0.5 hr, 4 hrs and 24 hrs post infection; conditions: sc, read-out: PD50; outline: as §3
Pasteurella multocida [13] = test: Ratio of PD50 for Pasteurella multocida infected in po dosed mouse to PD50 for Pasteurella multocida infected in sc dosed mouse
Escherichia coli [14] = test: Ratio of PD50 for Escherichia coli infected in po dosed mouse to PD50 for Escherichia coli infected in sc dosed mouse
Salmonella enterica [15] = test: Ratio of PD50 for Salmonella choleraesuis infected in po dosed mouse to PD50 for Salmonella choleraesuis infected in sc dosed mouse
Streptococcus pyogenes [16] = test: Ratio of PD50 for Streptococcus pyogenes infected in po dosed mouse to PD50 for Streptococcus pyogenes infected in sc dosed mouse

Compound | MIC (Salmonella enterica [1]) [µg/mL] | ED50 (Pasteurella multocida [2]) [mg/kg] | MIC (Pasteurella multocida [3]) [µg/mL] | ED50 (Streptococcus pyogenes [4]) [mg/kg] | ED50 (Salmonella enterica [5]) [mg/kg] | ED50 (Escherichia coli [6]) [mg/kg] | MIC (Escherichia coli [7]) [µg/mL] | ED50 (Pasteurella multocida [8]) [mg/kg] | ED50 (Salmonella enterica [9]) [mg/kg] | MIC (Streptococcus pyogenes [10]) [µg/mL] | ED50 (Streptococcus pyogenes [11]) [mg/kg] | ED50 (Escherichia coli [12]) [mg/kg] | Ratio (Pasteurella multocida [13]) | Ratio (Escherichia coli [14]) | Ratio (Salmonella enterica [15]) | Ratio (Streptococcus pyogenes [16])
CC(=O)c1ccc2c(c1)[n+]([O-])c(C)c(C(N)=O)[n+]2[O-] | 0.39 (≈ 1.49 µM) | 13.6 | 0.39 (≈ 1.49 µM) | 54 | 9.9 | 12.6 | 0.39 (≈ 1.49 µM) | 11.7 | 7.6 | 0.19 (≈ 0.727 µM) | 70 | 10.9 |  |  |  | 
CC(=O)c1ccc2c(c1)[n+]([O-])c(C(N)=O)c(C)[n+]2[O-] | 0.19 (≈ 0.727 µM) | 12.7 | 0.19 (≈ 0.727 µM) | 9.2 | 9.1 | 13 | 0.39 (≈ 1.49 µM) | 7.7 | 4.5 | 0.39 (≈ 1.49 µM) | 15 | 5.6 | 2 | 2 | 2 | 2
